Reference: article PMC4775309 (Biochemistry, 2016)

Columns and labels:
Assay in all cases: Fluorescence quenching binding assay, NADPH-free apoenzyme
wild-type PicKR3^0 = target: T1, wild-type PicKR3^0 (Streptomyces venezuelae, UniProt Q9ZGI4)
T1 sequence (Q9ZGI4 1150-1343 limits assumed): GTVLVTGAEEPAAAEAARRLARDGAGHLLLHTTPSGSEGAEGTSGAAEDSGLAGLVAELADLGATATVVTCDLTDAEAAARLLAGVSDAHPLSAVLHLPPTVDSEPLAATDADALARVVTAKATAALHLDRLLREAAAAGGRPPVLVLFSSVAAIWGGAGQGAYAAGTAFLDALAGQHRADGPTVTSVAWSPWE
Outline: (§1)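 Cofactor removed by dialysis, 36 h, against 50 mM potassium phosphate pH 7.5 with 1 M KBr, 5 mM EDTA and 10% glycerol, then 36 h into 50 mM sodium phosphate pH 7.5 with 10% glycerol. Apoenzyme (1 μM) titrated with (±)-2-methyl-3-ketopentanoyl-SNAC (0–50 mM final), 20 min at room temperature. Fluorescence read at pH 7.2 and 30 °C (ex 280, em 338 nm). Quenching (Fapo−Fobs) fitted to a one-site saturation model for Kd.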

wild-type EryKR1 = wild-type EryKR1 (Saccharopolyspora erythraea, UniProt Q03131)
Sequence of wild-type EryKR1 (Q03131 1613-1790 limits assumed): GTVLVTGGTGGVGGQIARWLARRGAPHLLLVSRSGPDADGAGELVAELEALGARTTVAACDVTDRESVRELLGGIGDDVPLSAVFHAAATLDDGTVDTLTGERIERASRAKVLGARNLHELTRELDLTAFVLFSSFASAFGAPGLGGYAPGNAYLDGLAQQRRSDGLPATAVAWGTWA
Outline: as §1

wild-type EryKR3^0 = target: T2, wild-type EryKR3^0 (Saccharopolyspora erythraea, UniProt Q03132)
T2 sequence (Q03132 1132-1297 limits assumed): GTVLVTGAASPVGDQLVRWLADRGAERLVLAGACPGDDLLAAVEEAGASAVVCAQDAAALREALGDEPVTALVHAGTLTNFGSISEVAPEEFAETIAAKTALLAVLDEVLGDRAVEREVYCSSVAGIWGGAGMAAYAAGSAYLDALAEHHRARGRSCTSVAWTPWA
Outline: as §1

## CCC(=O)C(C)C(=O)SCCNC(C)=O (racemic) [compound 1, (±)-2-methyl-3-ketopentanoyl-N-acetycysteamine (SNAC) thioester]
wild-type PicKR3^0
  Kd: 5 ± 0.3 mM
wild-type EryKR1
  Kd: 7.7 ± 0.4 mM
wild-type EryKR3^0
  Kd: 8 ± 0.4 mM
